In ChEMBL document CHEMBL4152257, “Discovery of novel β-carboline/acylhydrazone hybrids as potent antitumor agents and overcome drug resistance” (Eur J Med Chem, 2018):

Experiments:
[1] = Selectivity ratio of IC50 for HUVEC to IC50 for human A2780T cells; type: toxicity; settings: HUVEC versus A2780T cells
Raji = experiment: Antiproliferative activity against human Raji cells after 48 to 72 hrs by MTT assay; type: functional, cell-based
How it was run: (§1)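 Cells in log phase seeded and allowed to adhere, then exposed to graded compound concentrations for 48 h or 72 h; MTT added for a further 2-3 h, formazan dissolved in DMSO. IC50 taken from dose-response curves; mean ± SD of at least three independent experiments.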

NCI/ADR-RES [2] = experiment: Induction of apoptosis in human MCF7/ADR cells assessed as early apoptotic cells at 100 uM after 48 hrs by annexin V-FITC/PI dual staining based flow cytometry (reference value: 2.72%); type: functional
NCI-H460 = experiment: Antiproliferative activity against human H460 cells after 48 to 72 hrs by MTT assay; type: functional, cell-based; how it was run: as §1
[3] = Resistance index, ratio of IC50 for human A2780T cells to IC50 for human A2780S cells; type: functional
NCI/ADR-RES [4] = experiment: Induction of apoptosis in human MCF7/ADR cells assessed as late apoptotic cells at 100 uM after 48 hrs by annexin V-FITC/PI dual staining based flow cytometry (reference value: 5.02%); type: functional

Work on `N#Cc1ccc(COc2cccc(/C=N/NC(=O)c3cc4c(cn3)[nH]c3ccccc34)c2)cc1` yielded a selectivity ratio [1] of 22.2, an IC50 (Raji) of 1.06 to 1.2 µM and an Activity (NCI/ADR-RES [2]) of 7.11%. The IC50 (NCI-H460) was 1.64 to 1.73 µM, the “Ratio IC50” value [3] was 1.32 and the Activity (NCI/ADR-RES [4]) was 30.2%.
